Results taken from ChEMBL document CHEMBL1144153, “Conjugates of the fungal cytotoxin illudin M with improved tumour specificity” (Bioorg Med Chem, 2008).
Calls of active or inactive are those of the source. The rule behind the calls is not given here.

What was measured:
[1] = tested on: PANC-1; experiment: Cytotoxicity against human PANC1 cells up to 10 uM by trypan blue exclusion assay; format: functional, cell-based
Summary of the method: (§1)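 Cells grown in RPMI-1640 with 10% FCS, penicillin and streptomycin at 37 °C, 5% CO2. Exposed to 0.01–10 µM for up to 120 h (24–120 h time course). Harvested, stained with Trypan blue, and unstained cells counted in a Neubauer chamber. Counts expressed relative to untreated controls (100%). Means of three independent experiments.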

[2] = tested on: HT-29; experiment: Cytotoxicity against human HT-29 cells up to 10 uM by trypan blue exclusion assay; format: functional, cell-based; summary of the method: as §1
[3] = Cytotoxicity against HFF cells assessed as viable cells at 1 uM after 48 hrs by trypan blue exclusion assay relative to control; format: cell-based; settings: human, read-out: Activity
Summary of the method: (§2)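 Panc-1 and HT-29 cells were grown in RPMI-1640, and foreskin fibroblasts in DMEM, each with 10% FCS plus penicillin/streptomycin at 37 °C and 5% CO2. Cells were exposed to compound (0.01–10 µM range) for up to 120 h, harvested and stained with Trypan blue. Unstained cells were counted in a Neubauer chamber relative to untreated controls (100%). Means of three independent experiments ± SD.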

[4] = Cytotoxicity against HFF cells assessed as viable cells at 1 uM after 120 hrs by trypan blue exclusion assay relative to control; format: cell-based; settings: human, read-out: Activity; summary of the method: as §2
[5] = tested on: HFF; experiment: Induction of apoptosis in HFF cells assessed as sub-diploid DNA content at 1 uM after 120 hrs by FACS relative to control; format: cell-based; settings: human
Summary of the method: (§3)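 Panc-1 and HT-29 cells (RPMI-1640) or foreskin fibroblasts (DMEM), 10% FCS, 37 °C, were compound-treated. Supernatants were pooled with PBS-washed, trypsinised cells, then lysed in hypotonic 0.1% sodium citrate / 0.1% Triton X-100 with 50 µg/mL propidium iodide. Flow cytometry scored the sub-diploid nuclear fraction as apoptotic, relative to untreated controls. Means of three independent experiments.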

[6] = tested on: HT-29; experiment: Induction of apoptosis in human HT-29 cells assessed as sub-diploid DNA content at 1 uM after 96 hrs by FACS relative to control; format: functional; summary of the method: as §3
[7] = tested on: PANC-1; experiment: Induction of apoptosis in human PANC1 cells assessed as sub-diploid DNA content at 1 uM after 120 hrs by FACS relative to control; format: functional; summary of the method: as §3
[8] = tested on: PANC-1; experiment: Cytotoxicity against human PANC1 cells assessed as viable cells at 1 uM after 120 hrs by trypan blue exclusion assay relative to control; format: functional; settings: PANC-1, 120 h, read-out: Activity; summary of the method: as §2
[9] = tested on: HT-29; experiment: Induction of apoptosis in human HT-29 cells assessed as sub-diploid DNA content at 1 uM after 120 hrs by FACS relative to control; format: functional; summary of the method: as §3
[10] = tested on: PANC-1; experiment: Induction of apoptosis in human PANC1 cells assessed as sub-diploid DNA content at 1 uM after 96 hrs by FACS relative to control; format: functional; summary of the method: as §3
[11] = tested on: HT-29; experiment: Cytotoxicity against human HT-29 cells assessed as viable cells at 1 uM after 120 hrs by trypan blue exclusion assay relative to control; format: functional; settings: HT-29, 120 h, read-out: Activity; summary of the method: as §2
[12] = tested on: HT-29; experiment: Cytotoxicity against human HT-29 cells assessed as viable cells at 1 uM after 48 hrs by trypan blue exclusion assay relative to control; format: functional; settings: HT-29, 48 h, read-out: Activity; summary of the method: as §2
[13] = tested on: PANC-1; experiment: Cytotoxicity against human PANC1 cells assessed as viable cells at 1 uM after 48 hrs by trypan blue exclusion assay relative to control; format: functional; settings: PANC-1, 48 h, read-out: Activity; summary of the method: as §2
[14] = tested on: PANC-1; experiment: Induction of apoptosis in human PANC1 cells assessed as sub-diploid DNA content at 0.1 uM by FACS; format: functional, cell-based; summary of the method: as §3
[15] = tested on: MCF7; experiment: Antiproliferative activity against human MCF7 cells at 1 to 10 uM after 24 to 48 hrs by MTT assay; format: functional
[16] = tested on: MDA-MB-231; experiment: Antiproliferative activity against human MDA-MB-231 cells at 1 to 10 uM after 24 to 48 hrs by MTT assay; format: functional

| SMILES | Activity [1] | Activity [2] | viability at 48 h, 1 µM [3] | viability at 120 h, 1 µM [4] | Activity [5] | Activity [6] | Activity [7] | viability at 1 µM [8] | Activity [9] | Activity [10] | viability at 1 µM [11] | viability at 1 µM [12] | viability at 1 µM [13] | Activity [14] | Activity [15] | Activity [16] |
| --- | --- | --- | --- | --- | --- | --- | --- | --- | --- | --- | --- | --- | --- | --- | --- | --- |
| CC1=C2C(=CC(C)(C)[C@@H]2OC(=O)c2ccc(-c3ccc(C(=O)O[C@@H]4C5=C(C)C6(CC6)[C@@](C)(O)C(=O)C5=CC4(C)C)cn3)nc2)C(=O)[C@](C)(O)C12CC2 | Active | Active | 62% | 47.8% | 14.3% | – | – | – | – | – | – | – | – | – | – | – |
| CC1=C2C(=CC(C)(C)[C@@H]2OC(=O)CCCc2ccc(N(CCCl)CCCl)cc2)C(=O)[C@](C)(O)C12CC2 | – | – | – | 47.5% | 9.5% | <10% | 36.8% | 20% | 6% | <10% | 42.7% | – | – | – | – | – |
| CC1=C2C(=CC(C)(C)[C@@H]2OC(=O)C2C3CCC(O3)C2C(=O)O[C@@H]2C3=C(C)C4(CC4)[C@@](C)(O)C(=O)C3=CC2(C)C)C(=O)[C@](C)(O)C12CC2 (stereo partly drawn) [BIS(ILLUDINYL M) ENDOTHALLATE] | Active | Active | – | 49.3% | 33.1% | – | 74% | 6.4% | 52.9% | – | 3% | 26% | 33% | – | – | – |
| CC/C=C\C/C=C\C/C=C\C/C=C\C/C=C\C/C=C\CCC(=O)O[C@@H]1C2=C(C)C3(CC3)[C@@](C)(O)C(=O)C2=CC1(C)C [DOCOSAHEXAENOYL ILLUDIN M] | – | – | – | 80% | 4.4% | <10% | 2.6% | 103% | 1.9% | <10% | 111% | – | – | – | – | – |
| CC1=C2C(=CC(C)(C)[C@@H]2O)C(=O)[C@](C)(O)C12CC2 [ILLUDIN M] | – | – | 39% | 28.1% | 88.9% | – | 86% | 12.3% | 47.9% | – | 3.8% | 26% | 42% | Active | – | – |
| CC1=C(CO)C2=C(C)C3(CC3)[C@@](C)(O)C(=O)C2=C1 [IROFULVEN] | – | – | – | – | – | – | – | – | – | – | – | – | – | – | 70% | 70% |
